Shown are actives, neighbours in structure and some others; about 1.9% of the full set was active somewhere.
TLR4 MyD88 comp = TLR4-MyD88 interaction inhibition in cells; O00206+Q99836; HeLa CL3-4 TLR4/MyD88 BLA complementation, FRET ratio; inhibition, % at 8.4 µM; 200,000 compounds, 0.18% hits; AID 861; in the data active means inhibition above about 25%;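 further: 0% = vehicle and 100% = reference inhibitor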
Target sequence (O00206 whole entry, looked up): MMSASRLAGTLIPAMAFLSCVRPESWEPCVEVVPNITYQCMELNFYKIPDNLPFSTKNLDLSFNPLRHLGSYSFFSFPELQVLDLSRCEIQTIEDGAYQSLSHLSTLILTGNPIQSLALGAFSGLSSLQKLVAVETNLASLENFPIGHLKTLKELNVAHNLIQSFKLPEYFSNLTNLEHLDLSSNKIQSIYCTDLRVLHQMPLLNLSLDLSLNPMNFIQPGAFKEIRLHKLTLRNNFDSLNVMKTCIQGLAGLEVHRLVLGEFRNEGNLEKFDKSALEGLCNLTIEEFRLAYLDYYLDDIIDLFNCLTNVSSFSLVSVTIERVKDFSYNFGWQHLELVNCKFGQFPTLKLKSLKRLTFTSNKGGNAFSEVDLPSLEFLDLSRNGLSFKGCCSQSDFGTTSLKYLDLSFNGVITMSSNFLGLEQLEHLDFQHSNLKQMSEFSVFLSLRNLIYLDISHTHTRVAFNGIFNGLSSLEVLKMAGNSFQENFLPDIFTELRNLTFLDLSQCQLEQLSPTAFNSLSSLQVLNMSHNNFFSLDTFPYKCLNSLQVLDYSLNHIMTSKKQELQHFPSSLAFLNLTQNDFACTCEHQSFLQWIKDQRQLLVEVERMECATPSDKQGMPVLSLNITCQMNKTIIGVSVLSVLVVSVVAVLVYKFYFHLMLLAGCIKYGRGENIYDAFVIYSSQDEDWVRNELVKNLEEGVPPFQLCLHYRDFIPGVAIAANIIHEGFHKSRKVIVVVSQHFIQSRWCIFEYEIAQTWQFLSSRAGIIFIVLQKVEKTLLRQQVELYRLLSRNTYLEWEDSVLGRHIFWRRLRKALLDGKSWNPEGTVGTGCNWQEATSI
Target sequence (Q99836 whole entry, looked up): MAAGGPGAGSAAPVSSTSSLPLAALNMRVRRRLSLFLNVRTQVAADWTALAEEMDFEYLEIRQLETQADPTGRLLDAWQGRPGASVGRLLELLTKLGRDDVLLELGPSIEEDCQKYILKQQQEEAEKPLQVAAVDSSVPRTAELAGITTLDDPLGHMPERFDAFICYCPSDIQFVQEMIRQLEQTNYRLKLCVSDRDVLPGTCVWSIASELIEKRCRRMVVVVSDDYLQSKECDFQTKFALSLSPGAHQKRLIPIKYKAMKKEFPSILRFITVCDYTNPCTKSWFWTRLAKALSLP
TLR9-MyD88 inh = TLR9-MyD88 interaction inhibition; AID 504734; inhibition, % at 4.98 µM; CHO BLA complementation TLR9-MyD88, CCF4 FRET ratio; 340,000 compounds, 0.21% hits;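 active means inhibition above the mean over all tested compounds plus 3 SD, cut at about 21% in these data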;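 further: 0% = DMSO only wells and 100% = clavulanate BLA inhibitor control wells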
NTR1 agonist = activates human neurotensin receptor 1; NTR1-U2OS beta-arrestin-GFP spot imaging, agonist mode; activation, % at 20 µM; 330,000 compounds, 0.17% hits; AID 493036;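 active means activation at or above 40% of the spot to cytoplasm intensity ratio, with at least 20 cells analyzed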;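 further: 0% = DMSO without peptide and 100% = 100 nM NTR1 peptide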
MC4R antag cAMP = antagonists of human melanocortin 4 receptor (MC4R) | P32245 | MC4R-expressing cells, MTII-stimulated cAMP, LANCE TR-FRET | inhibition, % at 6.5 µM | 360,000 compounds, 0.48% hits | AID 540295;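 active means inhibition above its plate's cutoff, the mean of tested wells on that plate plus 3 SD, cut at about 29% in these data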;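 further: 0% = Melanotan II alone and 100% = Melanotan II plus saturating MCL0020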
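Material: U2OS-MC4R stable cell line | Reagent: Melanotan II challenge after compound preincubation | Doses: One concentration, 6.5 µM nominal | Incubation: 30-min compound preincubation, 1-h Melanotan II challenge, 1-h detection, room temperature | Signal: TR-FRET cAMP assay | Replicates: One well per compound, no replicates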
MC4R ag barr = activates human MC4R beta-arrestin recruitment. activation, % at 8.9 µM. U2OS MC4R beta-arrestin complementation, luminescence; percent of melanotan II response, DMSO zero. AID 540308. 360,000 compounds, 0.98% hits;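 active means activation above a per-plate cutoff, the mean activation of sample wells on that plate plus 3 SD, cut at about 8% in these data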
NOD2 RIPK2 PPI = blocks binding of human NOD2 to RIPK2; O43353; CHO BLA complementation NOD2-RIPK2, CCF4 ratio; inhibition, % at 4.98 µM; 360,000 compounds, 0.38% hits; AID 624267; in the data active means inhibition above about 21%;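 further: 0% = vehicle only and 100% = reference blocker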
MC4R barr ag = human MC4R beta-arrestin agonism confirmation. shares compounds with MC4R ag barr. U2OS MC4R beta-arrestin recruitment, luminescence; scaled DMSO 0%, Melanotan II 100%. activation, % at 8.9 µM. 2,400 compounds, 31% hits;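 active means mean activation across replicates above the hit cutoff set in the earlier primary screen, cut at about 8% in these data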
MOR-DOR barr ag = activates mu-delta opioid heterodimer, MC4R agonist counter-screen | shares compounds with MC4R ag barr | U2OS PathHunter beta-arrestin, beta-gal luminescence; percent of deltorphin B response, DMSO zero | activation, % at 9.2 µM | 2,400 compounds, 5.8% hits;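 active means mean activation across replicates exceeds the hit threshold derived in the earlier primary screen, cut at about 18% in these data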;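 further: 100% = deltorphin B at 0.9 µM final and 0% = DMSO alone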
Starred values were filed as active, the others as inactive; x = no result shown.

SMILES | TLR4 MyD88 comp | TLR9-MyD88 inh | NTR1 agonist | MC4R antag cAMP | MC4R ag barr | NOD2 RIPK2 PPI | MC4R barr ag | MOR-DOR barr ag
Nc1cc(=O)nc2cn[nH]n12 | x | 12 | x | 3 | 2 | 9 | x | x
C=CC[C@@H](CC(=O)N[C@@H](CO)Cc1ccccc1)C(=O)N[C@@H](COC(=O)[C@@H](CC=C)Cc1ccc(F)cc1)Cc1c[nH]c2ccccc12 | x | -3 | 4 | 14 | 20* | 1 | 4 | 13
O=C(NC(=S)NCCC1=CCCCC1)c1ccco1 | 6 | -11 | 3 | 10 | 10* | 10 | -1 | 7
O=C(Nc1ccccc1)N1CCn2c1nc1ccccc12 | -4 | -2 | 2 | 6 | -1 | -6 | x | x
O=C(COC(=O)Cc1ccccc1F)Nc1ccc2[nH]c(=O)[nH]c2c1 | x | -4 | 0 | 9 | -5 | -7 | x | x
O=C1N/C(=C/c2cccn2-c2ccccc2)C(=O)N1Cc1ccc(F)cc1 | -23 | 1 | 5 | -7 | 17* | 6 | 2 | 5
Cc1cc(C)nc(N/N=C/c2ccccc2)n1 | -17 | -3 | -1 | 1 | -3 | 11 | x | x
Cc1cccc(C(=O)Nc2ccc(O)c3c(=O)cc(-c4ccccc4Cl)oc23)c1 | 4 | -3 | 2 | 7 | 17* | 5 | 0 | 3
COc1ccc(NC(=O)CC(c2ccc(F)cc2)c2ccc(OC(C)C)cc2)cc1 (stereo not drawn) | 8 | -5 | 3 | 9 | 15* | 6 | 7 | 3
CC#CC(=O)N1CCC(C(=O)Nc2ccc(Oc3ccccc3)nc2)CC1 | x | 5 | 1 | -1 | -1 | -5 | x | x
O=C(O)CCS(=O)(=O)c1nc(-c2cccs2)cc(C(F)(F)F)n1 | 3 | -2 | 4 | 5 | -1 | -8 | x | x
CC[C@H]1CC2CN3CCc4c([nH]c5c([C@H]6C[C@H]7[C@H](CC)CN(C)[C@@H](Cc8c6[nH]c6ccccc86)[C@H]7C(=O)OC)c(OC)ccc45)C(C(=O)OC)(C2)C13 | x | x | 1 | x | x | x | x | x
CCC1(C)Cc2c(sc3nc(SCC(=O)c4ccccc4)[nH]c(=O)c23)CO1 (stereo not drawn) | x | -2 | 8 | 18 | 12* | 4 | -1 | 7
COc1ccc(-c2nn(-c3ccccc3)cc2/C=C/C(=O)OCC(=O)Nc2ccc(C#N)cc2)cc1 | -3 | 1 | 9 | 3 | 10* | -4 | -1 | 4
C=CCOc1cccc(/C=C/c2nc3ccccc3c(=O)[nH]2)c1 | x | 6 | 0 | 3 | 24* | -9 | 0 | 4
S=C(c1ccccc1)N1CCN(c2ccccc2)CC1 | x | -4 | x | 4 | 0 | -4 | x | x
Cc1ccccc1SCCNC(=O)CCc1ccccc1 | 7 | x | 0 | x | x | x | x | x
COC(=O)C1=C(C)N(Cc2ccccc2)C(=NCc2ccccc2)N[C@H]1c1cccc(F)c1 | x | -8 | 18 | 11 | 9.6* | 15 | 11* | 11
Cc1ccc(NC(=S)NCCSc2ccc(Cl)cc2)cc1 | -6 | 6 | 7 | 5 | 0 | 12 | x | x
Cc1ccc(-n2nc3c(N4CCC(C(=O)NCCc5cccs5)CC4)nnc(C)c3c2C)cc1 | x | 14 | 2 | 7 | 15* | -1 | 12* | 3
COc1ccccc1CNCC(O)Cn1c2ccccc2c2ccccc21 (stereo not drawn) | 2 | -1 | 5 | 3 | 10* | -4 | 21* | 21*
COc1cc(OC)cc(-c2c(-c3cccs3)c3cc(-c4ccc(C(N)=O)cc4)ccc3n2C)c1 | x | 9 | 11 | 14 | 16* | -9 | 11* | 4
COCC(=O)Nc1c(C(=O)Nc2ccccc2OC)oc2ccccc12 | -3 | -1 | 5 | 3 | 22* | 2 | 3 | 5
CCOC(=O)c1ccc(NC(=O)NCCc2ccccc2OC)cc1 | 1 | 1 | 1 | 0 | -4 | 8 | x | x
CC(=O)Nc1ccc(C(=O)CSc2cc(C)c3cccc(C)c3n2)cc1 | 1 | 3 | 17 | -4 | 28* | -7 | 3 | 4
Cc1cc(C)nc(CCNC(=O)c2cc(COc3c(C)cccc3C)on2)n1 | x | -6 | 2 | -1 | 0 | -12 | x | x
COc1ccc(C2C(C(=O)c3ccco3)=C(O)C(=O)N2CC2CCCO2)c(OC)c1 (stereo not drawn) | x | -13 | -1 | 5 | -1 | -6 | x | x

Assay outcomes as filed in PubChem BioAssay.
